Screens from PubChem BioAssay.
VIM-2 inh = inhibitors of Pseudomonas aeruginosa VIM-2 metallo-beta-lactamase. purified VIM-2, nitrocefin hydrolysis, epi-absorbance fluorescence. inhibition, % at 5.6 µM. 0.89% of 290,000 active;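 active = inhibition above the mean of all tested compounds plus 3 SD, cutoff set per screening run, cut at about 7.5% in these data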;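 also: red hydrolysis product quenches plate fluorescence so inhibitors raise well fluorescence; 0% = enzyme with DMSO and 100% = DMSO without enzyme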
TRPN1 ag = zebrafish TRPN1 (NompC) channel agonism | HEK293 zebrafish TRPN1-YFP, Fluo-8 calcium fluorescence; 100% = response to 87 µM carbachol | activation, % at 3 µM | 0.18% of 220,000 active | AID 1424;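 active = activation above its plate's cutoff, the mean activation of test wells on that plate plus 3 SD, cut at about 19% in these data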;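 also: 0% = DMSO alone and 100% = 87 µM carbachol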
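Assay system: Zebrafish TRPN1-YFP in HEK293 cells | Incubation: Dye loading 1 h at 37 °C, then 30 min room temperature | Measured by: Kinetic Fluo-8 fluorescence, ex 470-495, em 515-575 nm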
TRPML3 agonist = agonists of human TRPML3 channel; HEK293 TRPML3-YFP, Fluo-8 calcium fluorescence; 100% = the carbachol control signal; activation, % at 3 µM; 0.29% of 220,000 active; AID 1448;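 active = activation above its plate's cutoff, the mean activation of the plate's test wells plus 3 SD, cut at about 12% in these data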;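 also: 0% = DMSO only wells and 100% = carbachol wells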
Target sequence (Q8TDD5 whole entry, looked up): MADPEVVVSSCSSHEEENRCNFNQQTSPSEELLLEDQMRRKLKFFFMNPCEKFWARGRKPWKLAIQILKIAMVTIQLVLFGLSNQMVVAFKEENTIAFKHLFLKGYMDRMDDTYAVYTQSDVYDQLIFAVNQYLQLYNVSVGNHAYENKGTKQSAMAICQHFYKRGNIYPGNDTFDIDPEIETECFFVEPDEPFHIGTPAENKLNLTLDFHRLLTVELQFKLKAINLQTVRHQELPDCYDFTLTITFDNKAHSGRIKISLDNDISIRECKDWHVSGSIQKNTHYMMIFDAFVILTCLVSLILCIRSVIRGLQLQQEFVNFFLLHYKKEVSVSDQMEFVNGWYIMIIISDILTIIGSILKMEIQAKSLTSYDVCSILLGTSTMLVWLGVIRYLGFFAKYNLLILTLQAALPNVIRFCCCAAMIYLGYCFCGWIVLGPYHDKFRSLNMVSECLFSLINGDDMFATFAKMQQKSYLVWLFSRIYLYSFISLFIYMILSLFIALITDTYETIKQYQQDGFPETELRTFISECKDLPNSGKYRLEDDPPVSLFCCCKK
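Test system – HEK293 line with stable expression of human TRPML3-YFP channel · Control set – carbachol 87 µM final as high control (100%), DMSO as low control (0%) · Signal – Fluo-8 calcium dye fluorescence, ex 470-495, em 515-575 nm · Incubation – 1-h 37 °C dye load, 5-s basal, 120-s post-compound reads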
CRFBP-R2 block = CRF-BP/CRF-R2 complex antagonism; HEK293 CRF-R2/CRF-BP, CRF-induced calcium fluorescence; inhibition, % at 11.8 µM; 0.59% of 350,000 active;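 active = inhibition of the ligand-induced calcium signal above about 50% at the single tested concentration, limit read from the data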
IMP-1 inh = inhibitors of Pseudomonas aeruginosa IMP-1 metallo-beta-lactamase; purified IMP-1, nitrocefin hydrolysis, epi-absorbance fluorescence; inhibition, % at 5.6 µM; 0.45% of 290,000 active;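 active = inhibition above the mean plus 3 SD of all compounds in the same screening run, cut at about 4.5% in these data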;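 also: 0% = IMP-1 with DMSO and 100% = DMSO wells lacking enzyme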
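Assay system: purified IMP-1; Quantity: IMP-1 0.2 nM before substrate addition; Medium: HEPES buffer pH 7.1 with ZnSO4 and Brij 35; Incubation: 15 min enzyme–compound preincubation, then 25 min nitrocefin reaction, 25 °C; Signal: fluorescence quenching readout, ex 480/em 530 nm; Controls: DMSO with and without IMP-1; Repeats: singlicate testing.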
CRFBP-R2 agonist = agonists of human CRF-binding protein/CRF-R2 receptor complex; 0.46% of 350,000 active; AID 588473; HEK293 CRF-R2/CRF-BP, calcium dye fluorescence (FLIPR); percent of saturating CRF peptide response; activation, % at 13.2 µM;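 active = activation of at least 50%, plus an integration ratio under a set limit after plate pattern correction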;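 also: plate controls were neutral control wells without compound for no effect and CRF at EC100 for full effect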
* = called active by the depositor. Rows were chosen to be rich in hits. Some 2.1% of all compounds tested hit in one or more screens of this group.

Screening CCOC(=O)c1cc([N+](=O)[O-])sc1NC(=O)c1ccc(S(=O)(=O)N2CC3(C)CC2CC(C)(C)C3)cc1 (centres undefined) returned VIM-2 inh 3, TRPN1 ag -1, TRPML3 agonist 0, CRFBP-R2 block -129, IMP-1 inh -1 and CRFBP-R2 agonist 152*.
For CC(=O)c1ccc(Nc2cc(C)nc3nc(C)nn23)cc1 the results were VIM-2 inh 5, TRPN1 ag 1, TRPML3 agonist 1, CRFBP-R2 block -8, IMP-1 inh -1 and CRFBP-R2 agonist 0.
`Cc1cccc(-c2nnc(NC(=O)c3ccc(Cl)cc3)o2)c1` gave VIM-2 inh 2, TRPN1 ag 0, TRPML3 agonist 1, CRFBP-R2 block 25, IMP-1 inh -2 and CRFBP-R2 agonist 108*.
`Cc1cc(=O)oc2cc(OCC(=O)NCCCn3ccnc3)ccc12` gave VIM-2 inh 12*, CRFBP-R2 block 3, IMP-1 inh -3 and CRFBP-R2 agonist 0.
For COc1cc(OC)c(/C=C2\SC(=O)N(CC(=O)Nc3ccccc3F)C2=O)c(OC)c1 the results were VIM-2 inh 1, CRFBP-R2 block -6, IMP-1 inh -5 and CRFBP-R2 agonist 2.
`NC(=O)C1CCN(C(=O)/C=C/c2ccccc2[N+](=O)[O-])CC1` gave VIM-2 inh -1, TRPN1 ag 2, TRPML3 agonist 0, CRFBP-R2 block 4, IMP-1 inh -1 and CRFBP-R2 agonist 0.
`N/C(=N\c1nc(CSc2nnnn2-c2ccccc2)cc(=O)[nH]1)Nc1ccccc1` gave VIM-2 inh -5, TRPN1 ag 2, TRPML3 agonist 1 and IMP-1 inh -4.
Screening CSc1ncc(Cl)c(C(=O)Nc2ccc(S(=O)(=O)N3CCOCC3)cc2)n1 returned VIM-2 inh -1, TRPN1 ag 0, TRPML3 agonist 1, CRFBP-R2 block 90*, IMP-1 inh 2 and CRFBP-R2 agonist -1.
CCCS(=O)(=O)C/C(N)=N/OC(=O)c1ccccc1Cl was read as VIM-2 inh -1, TRPN1 ag 2, TRPML3 agonist 1, CRFBP-R2 block -2, IMP-1 inh 8.3* and CRFBP-R2 agonist -1.
For CCOC(=O)C1CCCN(C(=O)c2cc3c(C)nc4ccccc4c3o2)C1 (centres undefined) the results were VIM-2 inh 7.9*, TRPN1 ag 4, TRPML3 agonist 1, CRFBP-R2 block 1, IMP-1 inh -5 and CRFBP-R2 agonist 1.
For Cc1cc(Nc2cccc(C)c2C)n2nc(C)nc2n1 the results were VIM-2 inh 10*, TRPN1 ag 1, TRPML3 agonist 0, CRFBP-R2 block -5, IMP-1 inh 0 and CRFBP-R2 agonist -3.
For CN(C)S(=O)(=O)c1cccc(NC(=O)c2ccccc2SCC(=O)N2CCCC2)c1 the results were CRFBP-R2 block 1 and CRFBP-R2 agonist 0.
Screening O=C(O)CCC(=O)N1N=C(c2ccc(Br)cc2)CC1c1cccs1 (centres undefined) returned VIM-2 inh 7.9*, TRPN1 ag 0, TRPML3 agonist 0, CRFBP-R2 block -10, IMP-1 inh -3 and CRFBP-R2 agonist 0.
For CCOc1ccc(OCCCCN(C)C)cc1 the results were VIM-2 inh 3, TRPN1 ag -1, TRPML3 agonist 0, CRFBP-R2 block -8, IMP-1 inh 35* and CRFBP-R2 agonist 3.
For CCOC(=O)C1CCCN(c2nc(C)nc3c2oc2ccccc23)C1 (centres undefined) the results were VIM-2 inh 10*, TRPN1 ag 1, TRPML3 agonist 0, CRFBP-R2 block 7, IMP-1 inh -2 and CRFBP-R2 agonist 0.
Screening CCCN(CCC)S(=O)(=O)c1ccc(C(=O)Nc2nnc(-c3cc(OC)cc(OC)c3)o2)cc1 returned VIM-2 inh -2, TRPN1 ag 0, TRPML3 agonist 0, CRFBP-R2 block 2, IMP-1 inh -2 and CRFBP-R2 agonist 1.
For C=CCNC(=O)/C(C#N)=C\c1cc(Cl)c(O)c(OCC)c1 the results were VIM-2 inh -3, TRPN1 ag -1, TRPML3 agonist 0, CRFBP-R2 block -2, IMP-1 inh -3 and CRFBP-R2 agonist 7.
Cn1nnnc1SCc1cccc(CSc2nnnn2C)n1 was read as VIM-2 inh 0, TRPN1 ag 0, TRPML3 agonist 0, CRFBP-R2 block 7, IMP-1 inh 5.3* and CRFBP-R2 agonist -1.
COCCCNC(=O)C[C@H]1C[C@H](C(=O)N2CCOCC2)[C@@]2(CCC3CCCC3)c3[nH]c4ccc(Cl)cc4c3CCN2C1=O was read as CRFBP-R2 block -8 and CRFBP-R2 agonist 22.
`CC(=O)c1cccc(NC(=O)CSc2nnc(-c3ccncc3)o2)c1` gave CRFBP-R2 block -2 and CRFBP-R2 agonist 0.
Screening O=C(Nc1ccc(S(=O)(=O)N2CCOCC2)cc1)c1ccc(Cl)c([N+](=O)[O-])c1 returned CRFBP-R2 block 56* and CRFBP-R2 agonist 0.
Screening O=C(COC(=O)c1nn(CCO)c(=O)c2ccccc12)Nc1ccc(Cl)c(Cl)c1 returned CRFBP-R2 block 11 and CRFBP-R2 agonist 0.
Screening Cc1cc(NC(=O)COC(=O)C2CC(=O)N(c3cccc(Cl)c3)C2)no1 (centres undefined) returned VIM-2 inh -6, CRFBP-R2 block -4, IMP-1 inh -1 and CRFBP-R2 agonist -1.
For O=C(NNC(=O)c1nn(-c2ccc(F)cc2)ccc1=O)c1ccccc1Cl the results were VIM-2 inh -3, TRPN1 ag 0, TRPML3 agonist 1, CRFBP-R2 block -17, IMP-1 inh 8.4* and CRFBP-R2 agonist -2.
`CCCCCCn1c(=O)c(F)cn(Cc2ccc(OC)c([N+](=O)[O-])c2)c1=O` gave VIM-2 inh 0, TRPN1 ag 2, TRPML3 agonist 1, CRFBP-R2 block 59*, IMP-1 inh 0 and CRFBP-R2 agonist -2.
`CN(c1cccc(NC(=O)c2ccc(Cl)c(S(=O)(=O)N3CCOCC3)c2)c1)S(C)(=O)=O` gave VIM-2 inh -1, CRFBP-R2 block -10, IMP-1 inh -2 and CRFBP-R2 agonist -1.
Screening CC1CCCCN1CCCNC(=O)c1cc(Br)c(Br)[nH]1 (centres undefined) returned VIM-2 inh -2, TRPN1 ag 2, TRPML3 agonist 2, CRFBP-R2 block -41, IMP-1 inh -1 and CRFBP-R2 agonist 1.
`O=C(C1CCN(S(=O)(=O)c2cccc3cccnc23)CC1)N1CCN(c2ccccc2)CC1` gave VIM-2 inh 1, TRPN1 ag 1, TRPML3 agonist 1, CRFBP-R2 block 18, IMP-1 inh -1 and CRFBP-R2 agonist 0.
Screening O=C(Nc1nnc(-c2ccc(Cl)cc2)o1)c1nc2ccccc2s1 returned VIM-2 inh -3, TRPN1 ag 0, TRPML3 agonist 0, CRFBP-R2 block -121, IMP-1 inh -1 and CRFBP-R2 agonist 187*.
